Measurements reported in paper PMC3350218 (Journal of Medicinal Chemistry, 2012).
Where two headings read alike, the source gives them in different places. Each block holds one molecule with its values, some of them ahead of it.

Tests used:
P. falciparum = assay: Antiplasmodial activity as quoted in text; type: cell-based, Plasmodium falciparum; details: for EC50: Plasmodium falciparum, read-out: antiplasmodial activity EC50; for improvement in potency: on 8,8-dimethyl substitution (33 vs 32; 35 vs 31); for loss/decrease of potency: relative to parent compound (17: 8-methyl; 32: lactam vs 31)
Method in brief: (§1)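 P. falciparum was grown in O+ erythrocytes and tested in serum-free medium with 0.5% Albumax II. Test compound ran as a 12-point half-log series, top final 10 μM, at 0.3% parasitemia and 2.5% hematocrit, 72 h, 37 °C, low-oxygen gas. Saponin/Triton lysis buffer with SYBR Green was added (24 h, 25 °C), then fluorescence read at 485/530 nm. […] EC50 came from logistic fit, with at least duplicate plates.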

Caco-2 = Caco-2 permeability assay; type: in vitro ADME; details: for Caco-2 A–B: apical to basolateral; for Caco-2 B–A: basolateral to apical
P. falciparum strain W2 = assay: Antiplasmodial proliferation inhibition assay, 384-well, SYBR Green; type: cell-based, Plasmodium falciparum
Method in brief: as §1

Plasmodium berghei = Plasmodium berghei mouse survival model; type: in vivo, Plasmodium berghei (NMRI mice); details: for survival (average lifespan after infection): untreated control 6–7 days
Method in brief: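 Female NMRI mice (20–22 g), three per group, were infected IV on day 0 with 2 × 10^7 P. berghei GFP ANKA-parasitised erythrocytes. Test compound in 75% PEG300/25% D5W was given orally at 10 mL/kg, either once at 24 h or daily at 24, 48 and 72 h. Parasitemia was measured by flow cytometry at 72 h or 96 h, as % reduction versus untreated controls. Survival was followed to day 30, and cure meant parasite-free survival to day 30.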

[1] = Rat full PK / dose escalation PK; type: in vivo; details: rat PO, 30 mg/kg vs 10 mg/kg
[2] = In vivo pharmacokinetics in mice; details: mouse, plasma
Rat snapshot PK = type: in vivo
[3] = Caco-2 permeability assay; type: in vitro ADME; details: human, Caco-2
[4] = Metabolic stability in mouse liver microsomes; type: in vitro ADME; details: Table 2
PAMPA assay = type: in vitro ADME; details: Table 3
P. falciparum strain 3D7 = assay: Antiplasmodial proliferation inhibition assay, 384-well, SYBR Green; type: cell-based; details: Plasmodium falciparum, 3D7, read-out: P. falciparum strain EC50 3D7
Method in brief: as §1

[5] = read-out: P. falciparum strain EC50 W2, Table 1, means of two experiments, 72 h incubation
[6] = Wistar, rat, plasma, po, 20 mg/kg

Molecule: Cc1ccc(Nc2c(-c3ccc(F)cc3)nc3n2CCNC3(C)C)cc1 [Compound 35, 2-(4-Fluorophenyl)-8,8-dimethyl-N-p-tolyl-5,6,7,8-tetrahydroimidazo[1,2-a]pyrazin-3-amine]
EC50 (P. falciparum): ~10 nM | improvement in potency (P. falciparum): ~10 fold | Caco-2 A–B (Caco-2): 15.56 cm/s ×10^6 | Caco-2 B–A (Caco-2): 6.96 cm/s ×10^6

Molecule: 2-Amino-1-(3-(4-chloro-3-fluorophenylamino)-2-(4-fluorophenyl)-8,8-dimethyl-5,6-dihydroimidazo[1,2-a]pyrazin-7(8H)-yl)ethanone [Compound 21]
EC50 (P. falciparum strain W2; [5]): 24 ± 1 nM

Molecule: CC1(C)c2nc(-c3ccc(F)cc3)c(Nc3ccc(F)cc3)n2CCN1C(=O)CN [Compound 22, 2-Amino-1-(2-(4-fluorophenyl)-3-(4-fluorophenylamino)-8,8-dimethyl-5,6-dihydroimidazo[1,2-a]pyrazin-7(8H)-yl)ethanone]
activity (average parasitemia reduction) (Plasmodium berghei; 1 × 30 mg/kg oral, 30 mg/kg): > 99% | efficacy of substituted vs unsubstituted piperazine core (ED99) (Plasmodium berghei; compound 22 vs compound 1): ~10 fold | increase in AUC [1]: 7 fold | increase in bioavailability [1]: 2 fold | Caco-2 A–B (Caco-2): 1.26 cm/s ×10^6 | Caco-2 B–A (Caco-2): 2.99 cm/s ×10^6 | Cmax ([2]; oral, 2 mg/kg): ~75 nM

Molecule: Cc1ccc(Nc2c(-c3ccc(F)cc3)nc3n2CCN(C(=O)C(C)(C)N)C3(C)C)cc1 [Compound 29, 2-Amino-1-(2-(4-fluorophenyl)-8,8-dimethyl-3-(p-tolylamino)-5,6-dihydroimidazo[1,2-a]pyrazin-7(8H)-yl)-2-methylpropan-1-one]
activity (average parasitemia reduction) (Plasmodium berghei; 1 × 30 mg/kg oral, 30 mg/kg): > 99% | survival (average lifespan after infection) (Plasmodium berghei; 3 × 30 mg/kg oral): 18.0 days | in vivo exposure in rat (Rat snapshot PK; oral, rat snapshot PK): did not exhibit any in vivo exposure | Caco-2 A–B (Caco-2): 3.5 cm/s ×10^6 | Caco-2 B–A (Caco-2): 2.37 cm/s ×10^6

Molecule: (S)-2-Amino-1-(3-(4-chloro-3-fluorophenylamino)-2-(4-fluorophenyl)-8-methyl-5,6-dihydroimidazo[1,2-a]pyrazin-7(8H)-yl)ethanone [Compound 17]
EC50 (P. falciparum strain W2; [5]): 24 ± 1 nM | loss/decrease of potency (P. falciparum): 10 fold

Molecule: (S)-2-Amino-1-(3-(4-chloro-3-fluorophenylamino)-2-(4-fluorophenyl)-8-isopropyl-5,6-dihydroimidazo[1,2-a]pyrazin-7(8H)-yl)ethanone [Compound 19]
EC50 (P. falciparum strain W2; [5]): 470 ± 130 nM

Papp A→B [3]: 3.05 ×10⁻⁶ cm/s | Papp B→A [3]: 8.38 ×10⁻⁶ cm/s
Molecule: CC(C)(N)C(=O)N1CCn2c(nc(-c3ccc(F)cc3)c2Nc2ccc(F)cc2)C1 [Compound 27, 2-Amino-1-(2-(4-fluorophenyl)-3-((4-fluorophenyl)amino)-5,6-dihydroimidazo[1,2-a]pyrazin-7(8H)-yl)-2-methylpropan-1-one]

Papp A→B [3]: 0.7 ×10⁻⁶ cm/s | Papp B→A [3]: 2.55 ×10⁻⁶ cm/s
Molecule: NCC(=O)N1CCn2c(nc(-c3ccc(F)cc3)c2Nc2ccc(F)cc2)C1 [Compound 15]

Caco-2 A–B (Caco-2): 1.2 cm/s ×10^6 | Caco-2 B–A (Caco-2): 0.97 cm/s ×10^6
Molecule: CC(C)(N)C(=O)N1CCn2c(nc(-c3ccc(F)cc3)c2Nc2ccc(F)cc2)C1(C)C [Compound 28, 2-Amino-1-(2-(4-fluorophenyl)-3-(4-fluorophenylamino)-8,8-dimethyl-5,6-dihydroimidazo[1,2-a]pyrazin-7(8H)-yl)-2-methylpropan-1-one]

Caco-2 A–B (Caco-2): 15 cm/s ×10^6 | Caco-2 B–A (Caco-2): 14.37 cm/s ×10^6
Molecule: Cc1ccc(Nc2c(-c3ccc(F)cc3)nc3n2CC(=O)NC3)cc1 [Compound 32, 2-(4-Fluorophenyl)-3-(p-tolylamino)-7,8-dihydroimidazo[1,2-a]pyrazin-6(5H)-one]
loss/decrease of potency (P. falciparum): ~7 fold

Molecule: CC1(C)NC(=O)Cn2c1nc(-c1ccc(F)cc1)c2Nc1ccc(Cl)c(F)c1 [Compound 34, 3-(4-Chloro-3-fluorophenylamino)-2-(4-fluorophenyl)-8,8-dimethyl-7,8-dihydro imidazo[1,2-a]pyrazin-6(5H)-one]
mouse microsome hepatic extraction ratio [4]: 0.61 | EC50 (P. falciparum strain W2; Plasmodium falciparum, W2, read-out: P. falciparum strain EC50 W2): 65 ± 3 nM | activity (average parasitemia reduction) (Plasmodium berghei; 1 × 30 mg/kg oral): 47.0% | survival (average lifespan after infection) (Plasmodium berghei; 1 × 30 mg/kg oral): 6.3 days | activity (average parasitemia reduction) (Plasmodium berghei; 1 × 100 mg/kg oral): 97.0% | survival (average lifespan after infection) (Plasmodium berghei; 1 × 100 mg/kg oral): 6.7 days | activity (average parasitemia reduction) (Plasmodium berghei; 3 × 30 mg/kg oral): 66.0% | survival (average lifespan after infection) (Plasmodium berghei; 3 × 30 mg/kg oral): 7.0 days | PAMPA, measured as percentage absorbed (PAMPA assay): 97.1% | AUC(0–5 h)/dose (Rat snapshot PK; PO, Wistar rat): 5.07 (min·μg/mL)/(mg/kg) | AUC(0-t) (Rat snapshot PK; [6]): 2.1 µM·h | Cmax (Rat snapshot PK; [6]): 504 nM | EC50 (P. falciparum strain 3D7): 36 ± 2 nM | Papp A→B [3]: 3.22 ×10⁻⁶ cm/s | Papp B→A [3]: 3.35 ×10⁻⁶ cm/s | AUC(0-t) ([2]; male, Balb/c, iv, 5 mg/kg): 16.5 µM·h | Vd ([2]; male, Balb/c, iv, 5 mg/kg): 2.7 L/kg | clearance ([2]; male, Balb/c, iv, 5 mg/kg): 12.5 mL/min/kg | half-life ([2]; male, Balb/c, iv, 5 mg/kg): 2.8 h | bioavailability ([2]; male, Balb/c, oral, 20 mg/kg): 77% | AUC(0-t) ([2]; male, Balb/c, po, 20 mg/kg): 50.6 µM·h | Cmax ([2]; male, Balb/c, po, 20 mg/kg): 3650 nM | Tmax ([2]; male, Balb/c, po, 20 mg/kg): 1 h | half-life ([2]; male, Balb/c, po, 20 mg/kg): 2.71 h

Molecule: Cc1ccc(Nc2c(-c3ccc(F)cc3)nc3n2CC(=O)NC3(C)C)cc1 [Compound 33, 2-(4-Fluorophenyl)-8,8-dimethyl-3-(p-tolylamino)-7,8-dihydroimidazo[1,2-a]pyrazin-6(5H)-one]
improvement in potency (P. falciparum): 7 fold

EC50 (P. falciparum): 160 to 400 nM | Caco-2 A–B (Caco-2): 8.2 cm/s ×10^6 | Caco-2 B–A (Caco-2): 2.36 cm/s ×10^6
Molecule: Cc1ccc(Nc2c(-c3ccc(F)cc3)nc3n2CCNC3)cc1 [Compound 31, 2-(4-Fluorophenyl)-N-(p-tolyl)-5,6,7,8-tetrahydroimidazo[1,2-a]pyrazin-3-amine]

Caco-2 A–B (Caco-2): 0.61 cm/s ×10^6 | Caco-2 B–A (Caco-2): 1.3 cm/s ×10^6
Molecule: CC1(C)c2nc(-c3ccc(F)cc3)c(Nc3ccc(F)c(F)c3)n2CCN1C(=O)CN [Compound 24, 2-Amino-1-(3-((3,4-difluorophenyl)amino)-2-(4-fluorophenyl)-8,8-dimethyl-5,6-dihydroimidazo[1,2-a]pyrazin-7(8H)-yl)ethanone]
activity (average parasitemia reduction) (Plasmodium berghei; 1 × 30 mg/kg oral, 30 mg/kg): > 99%

Molecule: (R)-2-Amino-1-(3-(4-chloro-3-fluorophenylamino)-2-(4-fluorophenyl)-8-methyl-5,6-dihydroimidazo[1,2-a]pyrazin-7(8H)-yl)ethanone [Compound 18]
EC50 (P. falciparum strain W2; [5]): 29 ± 3 nM

Molecule: (R)-2-Amino-1-(3-(4-chloro-3-fluorophenylamino)-2-(4-fluorophenyl)-8-isopropyl-5,6-dihydroimidazo[1,2-a]pyrazin-7(8H)-yl)ethanone [Compound 20]
EC50 (P. falciparum strain W2; [5]): 202 ± 38 nM
